From ChEMBL document CHEMBL1124109, “Novel calcium antagonists. Synthesis and structure-activity relationship studies of benzothiazoline derivatives” (J Med Chem, 1988)

Columns and labels:
Cavia porcellus = organism: Cavia porcellus; assay: In vitro molar concentration required to block [Ca2+] -induced contraction of K+-depolarized taenia cecum of guinea pigs; assay type: functional; conditions: Caecum
Method in brief: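 Guinea pig taenia cecum washed with Ca2+-free high-K+ Krebs solution after equilibration. Compound applied 5 min before CaCl2 (3 × 10^-4 M). Contraction recorded isotonically.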

Mus musculus = organism: Mus musculus; assay: Effect on acute thrombic death induced by collagen in mice; assay type: functional; conditions: read-out: ID50 (the source's name)
Method in brief: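 Male ddY mice (20-30 g) given compound orally as 0.5% tragacanth suspension 3 h before rapid tail-vein injection (2 s) of collagen (type III, 3 mg/mL in acetic acid/Tris pH 7.4), about 30 mg/kg, set so […] within 3 min. Survival scored; % inhibition = (St - Sc)/(100 - Sc); ID50 in mg/kg po; n=8 treated, 12 control.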

Oryctolagus cuniculus [1] = organism: Oryctolagus cuniculus; assay: Electrophysiological effect in isolated rabbit hearts as molar concentration that prolongs the His bundle ventricular (H-V) conduction time by 10%; assay type: functional, Cardiac ventricle
Rattus norvegicus [2] = assay: Hypotensive effect in Spontaneously hypertensive rats as maximum decrease in systolic blood pressure at 100 mg/kg, po dose; assay type: functional, Artery
Method in brief: (§1)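 Male SHR, 300-400 g, conscious, 6-13 animals. Oral dosing as a 0.5% methylcellulose suspension. Systolic pressure by tail-cuff plethysmography at 0, 1, 3, 6, 9 and 24 h after dosing; heart rate from pulse over 4 s. Value is maximum SBP fall, mean ± SEM of six animals; Dunnett's test.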

Rattus norvegicus [3] = assay: Hypotensive effect in Spontaneously hypertensive rats as maximum decrease in systolic blood pressure at 30 mg/kg, po dose; assay type: functional, Artery; method in brief: as §1
Oryctolagus cuniculus [4] = organism: Oryctolagus cuniculus; assay: Electrophysiological effect in isolated rabbit hearts as molar concentration that prolongs the atrio-His bundle (A-H) conduction time by 30%; assay type: functional
[5] = Ratio between EC10 and EC30 in isolated rabbit hearts in His bundle ventricular intervals; assay type: functional
Rattus norvegicus [6] = assay: Hypotensive effect in Spontaneously hypertensive rats as maximum decrease in systolic blood pressure at 10 mg/kg, po dose; assay type: functional, Artery; method in brief: as §1

| SMILES | IC50 (Cavia porcellus) [µM] | also measured |
| --- | --- | --- |
| COc1ccc(OCCCCCN2CCN(CCc3ccc(OC)c(OC)c3)CC2)c(C2Sc3ccccc3N2C(C)=O)c1 (configuration not stated) | 0.82 | – |
| CNCCCCOc1ccc(OC)cc1C1Sc2ccccc2N1C(C)=O (configuration not stated) | 2 | – |
| COc1ccc(OCCCCN2CCN(CCc3cc(OC)c(OC)c(OC)c3)CC2)c(C2Sc3ccccc3N2C=O)c1 (configuration not stated) | 2.6 | – |
| COc1ccc(OCCCN2CCC(C(=O)c3ccccc3)CC2)c(C2Sc3ccccc3N2C(C)=O)c1 (configuration not stated) | 11 | – |
| CC(=O)N1CCSC1c1ccc(OCCN(C)C)cc1 (configuration not stated) | > 100 | – |
| CC(=O)N1c2ccccc2SC1c1ccc(OCCCN(C)C2CCCCC2)cc1 (configuration not stated) | 4.4 | – |
| COc1ccc(OCCCCCN(C)CCc2ccc(OC)c(OC)c2)c(C2Sc3ccccc3N2C(C)=O)c1 (configuration not stated) | 1.3 | – |
| CC(=O)N1c2ccccc2SC1c1ccc(OCCCN(C)C)cc1 (configuration not stated) | 5.5 | – |
| COc1ccc(OCCCN(C)C)c(C2Sc3ccccc3N2C(C)=O)c1 (configuration not stated) | 1.6 | – |
| CC(=O)N1CCSC1c1ccccc1OCCN(C)C (configuration not stated) | > 100 | – |
| CC(=O)N1c2ccccc2SC1c1ccccc1OCCN(C)C (configuration not stated) | 17 | – |
| COc1ccc(OCCCCN(C)CCCc2ccc(OC)c(OC)c2OC)c(C2Sc3ccccc3N2C(C)=O)c1 (configuration not stated) | 1.2 | – |
| CC(=O)N1c2ccccc2SC1c1cc([N+](=O)[O-])ccc1OCCCCN(C)C1CCCCC1 (configuration not stated) | 5.4 | – |
| CC(=O)N1c2ccccc2SC1c1ccccc1OCCCN(C)C (configuration not stated) | 10 | – |
| COc1cccc(C2Sc3ccccc3N2C(C)=O)c1OCCCCN(C)C1CCCCC1 (configuration not stated) | 8.8 | – |
| COc1ccc(OCCCCN2CCC(C(=O)c3ccc(F)cc3)CC2)c(C2Sc3ccccc3N2C=O)c1 (configuration not stated) | 4.8 | – |
| COc1cccc(C2Sc3ccccc3N2C(C)=O)c1OCCCN(C)C (configuration not stated) | 13 | – |
| CC(=O)N1c2ccccc2SC1c1cccc(OCCCN(C)C)c1 (configuration not stated) | 11 | – |
| CCC(=O)N1c2ccccc2SC1c1cc(OC)ccc1OCCCCCN(C)C1CCCCC1 (configuration not stated) | 7 | – |
| COc1ccc(OCCCCCCN(C)C2CCCCC2)c(C2Sc3ccccc3N2C(C)=O)c1 (configuration not stated) | 4.2 | – |
| COc1ccc(OCCCCN2CCN(CCc3cc(OC)c(OC)c(OC)c3)CC2)c(C2Sc3ccccc3N2C(C)=O)c1 (configuration not stated) | 0.47 | – |
| COc1ccc(OCCCCN(C)CCc2ccc(OC)c(OC)c2)c(C2Sc3ccccc3N2C(C)=O)c1 (configuration not stated) | 0.66 | – |

| SMILES | IC50 (Cavia porcellus) [µM] | also measured |
| --- | --- | --- |
| CC(=O)N1CCSC1c1cc([N+](=O)[O-])ccc1OCCCN(C)C (configuration not stated) | 4.1 | – |
| CCC(=O)N1c2ccccc2SC1c1ccccc1OCCCN(C)C1CCCCC1 (configuration not stated) | 3.2 | – |
| COc1ccc(OCCCCN2CCN(CCc3ccc(OC)c(OC)c3)CC2)c(C2Sc3ccccc3N2C(C)=O)c1 (configuration not stated) | 0.64 | – |
| COc1ccc(OCCCCCN(C)CCc2cc(OC)c(OC)c(OC)c2)c(C2Sc3ccccc3N2C(C)=O)c1 (configuration not stated) | 1.3 | – |
| CC(=O)N1c2ccccc2SC1c1cc(Cl)ccc1OCCCN(C)C (configuration not stated) | 3.8 | – |
| COc1ccc(OCCCCN(C)CCc2cc(OC)c(OC)c(OC)c2)c(C2Sc3ccccc3N2C(C)=O)c1 (configuration not stated) | 0.13 | ED50 (Mus musculus): 12 mg/kg; EC10 (Oryctolagus cuniculus [1]): 0.2 µM; Decrease of SBP (Rattus norvegicus [2]): 87.5 mmHg; Decrease of SBP (Rattus norvegicus [3]): 48.3 mmHg |
| COc1ccc(OCCCCN(C)CC(C)c2ccc(OC)c(OC)c2)c(C2Sc3ccccc3N2C(C)=O)c1 (configuration not stated) | 1.6 | – |
| COc1ccc(OCCCCN2CCC(C(=O)c3ccc(F)cc3)CC2)c(C2Sc3ccccc3N2C(C)=O)c1 (configuration not stated) | 1.6 | – |
| CC(=O)N1c2ccccc2SC1c1cc(Cl)ccc1OCCCCN1CCC(C(=O)c2ccccc2)CC1 (configuration not stated) | 13 | – |
| COc1ccc(OCCCN(C)CCc2ccc(OC)c(OC)c2OC)c(C2Sc3ccccc3N2C(C)=O)c1 (configuration not stated) | 2 | – |
| COc1ccc(OCCCN(C)CCc2cc(OC)c(OC)c(OC)c2)c(C2Sc3ccccc3N2C(C)=O)c1 (configuration not stated) | 0.78 | – |
| COc1ccc(OCCCCN(C)C2CCCCC2)c(C2Sc3ccccc3N2C(C)=O)c1 (configuration not stated) | 4 | – |
| COc1ccc(OCCCCN)c(C2Sc3ccccc3N2C(C)=O)c1 (configuration not stated) | > 100 | – |
| COc1ccc(OCCCCN2CCC(C(=O)c3ccccc3)CC2)c(C2Sc3ccccc3N2C(C)=O)c1 (configuration not stated) | 1.4 | – |
| COc1ccc(OCCCCN2CCC(C(=O)c3ccc(Cl)cc3)CC2)c(C2Sc3ccccc3N2C(C)=O)c1 (configuration not stated) | 8.7 | – |
| COc1cc(CCN2CCN(CCCCOc3ccc(Cl)cc3C3Sc4ccccc4N3C(C)=O)CC2)cc(OC)c1OC (configuration not stated) | 2.3 | – |
| CC(=O)N1c2ccccc2SC1c1ccc(OCCN(C)C)cc1 (configuration not stated) | 36 | – |
| CN(CCCOc1ccccc1C1Sc2ccccc2N1C=O)C1CCCCC1 (configuration not stated) | 4 | – |
| CC(=O)N1c2ccccc2SC1c1cc([N+](=O)[O-])ccc1OCCCN(C)C (configuration not stated) | 6.2 | – |
| CCC(=O)N1c2ccccc2SC1c1cc(OC)ccc1OCCCCN1CCC(C(=O)c2ccccc2)CC1 (configuration not stated) | 10 | – |
| COc1ccc(OCCCCN(C)CCc2ccc(OC)c(OC)c2OC)c(C2Sc3ccccc3N2C(C)=O)c1 (configuration not stated) | 0.34 | – |
| CC(=O)N1c2ccccc2SC1c1ccccc1OCCCN(C)C1CCCCC1 (configuration not stated) | 1.7 | – |

| SMILES | IC50 (Cavia porcellus) [µM] | also measured |
| --- | --- | --- |
| CCC(=O)N1c2ccccc2SC1c1cc(OC)ccc1OCCCCN1CCN(CCc2cc(OC)c(OC)c(OC)c2)CC1 (configuration not stated) | 1.2 | – |
| COc1ccc(OCCCCCCN2CCN(CCc3ccc(OC)c(OC)c3)CC2)c(C2Sc3ccccc3N2C(C)=O)c1 (configuration not stated) | 11 | – |
| COc1ccc(OCCCN(C)CCc2ccc(OC)c(OC)c2)c(C2Sc3ccccc3N2C(C)=O)c1 (configuration not stated) | 0.78 | – |
| COc1ccc(OCCCCN2CCC(C(=O)c3ccccc3)CC2)c(C2SCCN2C(C)=O)c1 (configuration not stated) | 410 | – |
| COc1ccc(OCCCCNCCc2cc(OC)c(OC)c(OC)c2)c(C2Sc3ccccc3N2C(C)=O)c1 (configuration not stated) | 6.5 | – |
| COc1ccc(OCCCCCN(C)C2CCCCC2)c(C2Sc3ccccc3N2C=O)c1 (configuration not stated) | 2.7 | – |
| COc1ccc(OCCCN(C)C2CCCCC2)c(C2Sc3ccccc3N2C(C)=O)c1 (configuration not stated) | 4.2 | – |
| CCN(CCCCOc1ccc(OC)cc1C1Sc2ccccc2N1C(C)=O)CCc1cc(OC)c(OC)c(OC)c1 (configuration not stated) | 1 | – |
| COc1ccc(OCCCCCN(C)C2CCCCC2)c(C2Sc3ccccc3N2C(C)=O)c1 (configuration not stated) | 1.2 | – |
| CC(=O)N1c2ccccc2SC1c1cc([N+](=O)[O-])ccc1OCCCCN1CCC(C(=O)c2ccccc2)CC1 (configuration not stated) | 4.8 | – |
| COc1ccc(OCCCCN(CCc2cc(OC)c(OC)c(OC)c2)C2CC2)c(C2Sc3ccccc3N2C(C)=O)c1 (configuration not stated) | 1.2 | – |
| COc1ccc(OCCCCN(CCc2cc(OC)c(OC)c(OC)c2)C(C)C)c(C2Sc3ccccc3N2C(C)=O)c1 (configuration not stated) | 0.13 | – |
| COc1ccc(OCCCCCN(C)CCc2ccc(OC)c(OC)c2OC)c(C2Sc3ccccc3N2C(C)=O)c1 (configuration not stated) | 8 | – |
| COc1ccc(OCCCN2CCN(CCc3ccc(OC)c(OC)c3)CC2)c(C2Sc3ccccc3N2C(C)=O)c1 (configuration not stated) | 3 | – |
| COc1ccc(OCCCCCN2CCC(C(=O)c3ccccc3)CC2)c(C2Sc3ccccc3N2C(C)=O)c1 (configuration not stated) | 17 | – |
| COc1ccc([C@@H]2Sc3ccccc3N(CCN(C)C)C(=O)[C@@H]2OC(C)=O)cc1 [DILTIAZEM] | 0.17 | ED50 (Mus musculus): > 30 mg/kg; EC30 (Oryctolagus cuniculus [4]): 0.44 µM; EC10 (Oryctolagus cuniculus [1]): 2.6 µM; Decrease of SBP (Rattus norvegicus [2]): 44.2 mmHg; Decrease of SBP (Rattus norvegicus [3]): 22.5 mmHg; Ratio [5]: 6.5 |
| COC(=O)C1=C(C)NC(C)=C(C(=O)OCCN(C)Cc2ccccc2)C1c1cccc([N+](=O)[O-])c1 (configuration not stated) [NICARDIPINE] | – | ED50 (Mus musculus): > 30 mg/kg |
| COC(=O)C1=C(C)NC(C)=C(C(=O)OC)C1c1ccccc1[N+](=O)[O-] [NIFEDIPINE] | – | ED50 (Mus musculus): > 30 mg/kg |
| Clc1ccccc1CN1CCc2sccc2C1 [TICLOPIDINE] | – | ED50 (Mus musculus): 260 mg/kg |
| COc1ccc(CCN(C)CCCC(C#N)(c2ccc(OC)c(OC)c2)C(C)C)cc1OC (configuration not stated) [VERAPAMIL] | 0.1 | ED50 (Mus musculus): > 30 mg/kg; Decrease of SBP (Rattus norvegicus [6]): 24.2 mmHg; Decrease of SBP (Rattus norvegicus [3]): 83.3 mmHg |
